Experimental data from PMC11265520 (RSC Advances, 2024).
Like-named read-outs stand apart in the source and are kept apart here.

Key:
[1] = tested on: breast cancer cells MCF-7; assay: MTT antiproliferative assay, MCF-7 under normoxia and hypoxia; format: cell-based, human; conditions: for IC50: Homo sapiens; for HCR, hypoxic cytotoxicity ratio: IC50(N)/IC50(H): MCF-7; for antiproliferative activity, in words: MCF-7, Table 3
In short: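 MTT assay on MCF-7 cells grown in high-glucose DMEM with 10% FBS, penicillin and streptomycin at 37 °C and 5% CO2. Cells were seeded at 40 000 per well, and test compound (10 mM DMSO stock) was added after 24 h; controls got solvent. Cells were kept under normoxia (21% O2) or hypoxia (1% O2). IC50 is mean ± S.D. of 3 experiments; HCR = IC50(N)/IC50(H).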

LN229 = assay: Antiproliferative assay, LN229; format: cell-based; conditions: Homo sapiens, LN-229, read-out: IC50 LN229
[2] = tested on: panel of tumor cell lines; assay: Antiproliferative activity over the panel of tumor cell lines; format: cell-based, human; conditions: for IC50: Homo sapiens
K562 = assay: Antiproliferative assay, K562; format: cell-based; conditions: Homo sapiens, K562, read-out: IC50 K562
hCA IX = hCA IX (Homo sapiens, UniProt Q16790); assay: biochemical; format: biochemical
NCI-H1975 = assay: Antiproliferative assay, NCI-H1975; format: cell-based; conditions: Homo sapiens, NCI-H1975, read-out: IC50 NCI-H1975
Capan-1 = assay: Antiproliferative assay, Capan-1; format: cell-based; conditions: Homo sapiens, CAPAN-1, read-out: IC50 Capan-1
HL-60 = assay: Antiproliferative assay, HL-60; format: cell-based; conditions: Homo sapiens, HL-60, read-out: IC50 HL-60
Z138 = assay: Antiproliferative assay, Z138; format: cell-based; conditions: Homo sapiens, Z-138, read-out: IC50 Z138
hCA II = hCA II (Homo sapiens, UniProt P00918); assay: Stopped flow CO2 hydrase assay, hCA II; format: biochemical
DND-41 = assay: Antiproliferative assay, DND-41; format: cell-based; conditions: Homo sapiens, DND41, read-out: IC50 DND-41
hCA XII = hCA XII (Homo sapiens, UniProt O43570); assay: Stopped flow CO2 hydrase assay, hCA XII; format: biochemical
HCT-116 = assay: Antiproliferative assay, HCT-116; format: cell-based; conditions: Homo sapiens, HCT-116, read-out: IC50 HCT-116
hCA I = hCA I (Homo sapiens, UniProt P00915); assay: Stopped flow CO2 hydrase assay, hCA I; format: biochemical
[3] = tested on: CA IX and cleaved PARP expression in A431 cells; assay: Immunoblotting of CA IX and cleaved PARP in A431 cells under hypoxia; format: cell-based; conditions: 24 h
In short: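 A431 cells grew 24 h, then received test compound or tirapazamine reference (30 μM) in fresh medium and were held 24 h in hypoxia; the control stayed in normoxia. Lysis buffer: Tris-HCl pH 7.5, Igepal, NaCl, EDTA, DTT, PMSF, orthovanadate, protease inhibitors. Protein was measured by Bradford. Blots: 10% reducing SDS-PAGE, nitrocellulose, milk/TBS-Tween block, primary antibodies overnight at 4 °C, GAPDH loading control, HRP anti-rabbit, ECL.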

A431 skin cancer cells = assay: MTT assay, A431 cells in normoxia and hypoxia; format: cell-based; conditions: for IC50: Homo sapiens, A-431, 72 h
In short: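 A431 cells were cultured in high-glucose DMEM with 10% FBS and penicillin/streptomycin at 37 °C and 5% CO2, then seeded at 35 000 per well. After 24 h, test compound from a 10 mM DMSO stock was added, with solvent-only controls. Incubation lasted 72 h under normoxia or hypoxia (1% O2). Viability was read by MTT, with IC50 from the concentration-response curve.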

[4] = read-out: IC50 range over the tested tumor cell lines

hCA I, sequence (P00915 whole entry): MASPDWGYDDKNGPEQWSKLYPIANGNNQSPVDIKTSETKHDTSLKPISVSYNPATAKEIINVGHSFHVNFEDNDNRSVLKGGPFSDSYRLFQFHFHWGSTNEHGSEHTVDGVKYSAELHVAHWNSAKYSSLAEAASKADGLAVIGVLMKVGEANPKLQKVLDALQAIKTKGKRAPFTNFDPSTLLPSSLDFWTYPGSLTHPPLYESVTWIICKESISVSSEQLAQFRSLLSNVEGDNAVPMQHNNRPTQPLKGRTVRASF
hCA XII, sequence (O43570 25-354): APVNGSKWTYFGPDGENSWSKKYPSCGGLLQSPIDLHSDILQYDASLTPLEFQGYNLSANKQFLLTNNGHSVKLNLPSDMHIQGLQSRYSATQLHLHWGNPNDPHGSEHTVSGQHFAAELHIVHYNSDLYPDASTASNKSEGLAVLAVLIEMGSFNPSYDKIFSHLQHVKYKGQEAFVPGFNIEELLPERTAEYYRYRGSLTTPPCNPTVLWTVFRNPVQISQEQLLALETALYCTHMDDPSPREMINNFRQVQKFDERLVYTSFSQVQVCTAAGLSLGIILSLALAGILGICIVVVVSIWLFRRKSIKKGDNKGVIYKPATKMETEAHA

Row | Compound | IC50 ([1]; MCF7, read-out: IC50 H) [nM] | IC50 ([1]; MCF7, read-out: IC50 N) [nM] | HCR, hypoxic cytotoxicity ratio: IC50(N)/IC50(H) [1] | IC50 (LN229) [nM] | IC50 (K562) [nM] | Ki (hCA IX) [nM] | IC50 (NCI-H1975) [nM] | IC50 (Capan-1) [nM] | IC50 (HL-60) [nM] | IC50 (Z138) [nM] | Ki (hCA II) [nM] | IC50 (DND-41) [nM] | Ki (hCA XII) [nM] | IC50 (HCT-116) [nM] | Ki (hCA I) [nM] | further results
1 | CC(=O)c1c(C)[n+]([O-])c2ccc(S(N)(=O)=O)cc2[n+]1[O-] [Compound 8g, 2-Acetyl-3-methyl-7-sulfamoylquinoxaline 1,4-dioxide] | 2800 ± 400 | 11700 ± 1200 | 4.2 |  |  |  |  |  |  |  |  |  |  |  |  | 
2 | NS(=O)(=O)c1ccc2c(c1)[n+]([O-])c(C(F)(F)F)c(C(=O)c1ccccc1)[n+]2[O-] [Compound 7h, 2-Benzoyl-6-sulfamoyl-3-(trifluoromethyl)quinoxaline 1,4-dioxide] | 800 ± 50 | 1100 ± 100 | 1.4 | 1400 ± 30 | 1900 ± 200 | > 10000 | 1900 ± 100 | 1400 ± 70 | 1800 ± 100 | 1900 ± 100 | 4.8 ± 0.3 | 2100 ± 200 | 143 ± 11 | 1300 ± 80 | 51.5 ± 3.2 | IC50 [2, 4]: 1300 to 2100 nM; IC50 ([2]; read-out: IC50 range, all cell lines): 1100 to 2100 nM; higher activity compared to other analogs ([2]; against most tumor cells): 1.5–20 times
3 | N#Cc1c(-c2ccccc2)[n+]([O-])c2ccc(S(N)(=O)=O)cc2[n+]1[O-] [Compound 8a, 3-Phenyl-7-sulfamoylquinoxaline-2-carbonitrile 1,4-dioxide] | 1300 ± 300 | 4800 ± 200 | 3.7 |  |  | > 10000 |  |  |  |  | 4.4 ± 0.1 |  | 111 ± 9.7 |  | 60.7 ± 2.6 | 
4 | CCOC(=O)c1c(C)[n+]([O-])c2cc(S(N)(=O)=O)ccc2[n+]1[O-] [Compound 7f, 2-(Ethoxycarbonyl)-3-methyl-6-sulfamoylquinoxaline 1,4-dioxide] | 4300 ± 300 | 10500 ± 1200 | 2.4 | 35900 ± 1800 | 26000 ± 1300 | > 10000 | 33300 ± 1700 | 1700 ± 100 | 32600 ± 1600 | 3300 ± 1700 | 8 ± 0.3 | 10300 ± 500 | 56.4 ± 4 | 2700 ± 100 | 63 ± 3.1 | enhancement of tumor cell growth inhibition compared to compound 7e ([2]; Table 4 cell lines): 1.4–40 times; activity against CA IX, in words (hCA IX): did not exhibit any inhibitory activity
5 | N#Cc1c(-c2ccc(Cl)cc2)[n+]([O-])c2ccc(S(N)(=O)=O)cc2[n+]1[O-] [Compound 8b, 3-(4-Chlorophenyl)-7-sulfamoylquinoxaline-2-carbonitrile 1,4-dioxide] |  |  |  |  |  | > 10000 |  |  |  |  | 5 ± 0.4 |  | 133 ± 12 |  | 40.3 ± 3.1 | 
6 | CCOC(=O)c1c(-c2ccccc2)[n+]([O-])c2cc(S(N)(=O)=O)ccc2[n+]1[O-] [Compound 7e, 2-(Ethoxycarbonyl)-3-phenyl-6-sulfamoylquinoxaline 1,4-dioxide] | 900 ± 60 | 4000 ± 600 | 4.7 | 87000 ± 4300 | 52600 ± 2100 | 257 ± 14 | 47400 ± 2300 | 6000 ± 300 | 52700 ± 2600 | 15300 ± 800 | 5.4 ± 0.3 | 28200 ± 1400 | 252 ± 14 | > 100000 | 42.4 ± 1.9 | 
7 | N#Cc1c(-c2ccc(Cl)cc2)[n+]([O-])c2cc(S(N)(=O)=O)ccc2[n+]1[O-] [Compound 7b, 3-(4-Chlorophenyl)-6-sulfamoylquinoxaline-2-carbonitrile 1,4-dioxide] | 800 ± 200 | 1800 ± 200 | 2.2 | 24000 ± 1200 | 29700 ± 1500 | 429 ± 21 | 13900 ± 700 | 1800 ± 100 | 2000 ± 100 | 2500 ± 200 | 5.1 ± 0.3 | 5400 ± 300 | 178 ± 9 | 34300 ± 1700 | 53.7 ± 1.5 | enhancement of cytotoxicity compared to unsubstituted analogue 7a ([2]; all tested cell lines except DND-41): 1.2 to 6.8 times
8 | N#Cc1c(-c2cccs2)[n+]([O-])c2cc(S(N)(=O)=O)ccc2[n+]1[O-] [Compound 7d, 6-Sulfamoyl-3-(thiophen-2-yl)quinoxaline-2-carbonitrile 1,4-dioxide] | > 25000 | > 25000 |  | 98800 ± 4900 | > 100000 |  | > 100000 | > 100000 | 72400 ± 3600 | > 100000 |  | 44800 ± 2200 |  | > 100000 |  | activity against CA IX, in words (hCA IX): complete loss of activity; Ki (hCA IX; read-out: Ki hCA IX, mean from three experiments, stopped flow CO2 hydrase assay): > 10000 nM; antiproliferative activity, in words [1]: complete loss of activity; Ki (hCA II; read-out: Ki hCA II, mean from three experiments, stopped flow CO2 hydrase assay): 4.2 ± 0.1 nM; Ki (hCA I; read-out: Ki hCA I, mean from three experiments, stopped flow CO2 hydrase assay): 41.7 ± 2 nM
9 | CC(=O)c1c(C)[n+]([O-])c2cc(S(N)(=O)=O)ccc2[n+]1[O-] [Compound 7g, 2-Acetyl-3-methyl-6-sulfamoylquinoxaline 1,4-dioxide] | 6900 ± 300 | 7100 ± 200 | 1.1 | > 100000 | 94800 ± 4700 | 42.2 ± 4 | 66100 ± 3300 | 38300 ± 1900 | 85900 ± 4300 | 44300 ± 2200 | 7.4 ± 0.2 | 66900 ± 3300 | 240 ± 13 | 69600 ± 3500 | 65.7 ± 2.4 | CA IX expression [3]: dose-dependent reduction in CA IX expression; cleaved PARP (marker of apoptosis) [3]: accumulation of cleaved PARP; decrease in cell survival (A431 skin cancer cells; A431, 50 μM, normoxia, 72 h): approximately 40%; IC50 (A431 skin cancer cells; read-out: IC50 A431, hypoxia): ~11000 nM; IC50 (A431 skin cancer cells; read-out: IC50 A431, normoxia): > 50000 nM; decrease in activity compared to 2-ethoxycarbonyl analogue 7f ([2]; Table 4 cell lines): 2–25 fold
10 | N#Cc1c(-c2ccccc2)[n+]([O-])c2cc(S(N)(=O)=O)ccc2[n+]1[O-] [Compound 7a, 3-Phenyl-6-sulfamoylquinoxaline-2-carbonitrile 1,4-dioxide] | 900 ± 300 | 3500 ± 200 | 3.9 | 38800 ± 1900 | 10800 ± 500 | 2400 ± 96 | 19900 ± 900 | 7500 ± 400 | 2300 ± 100 | 8700 ± 400 | 2.7 ± 0.2 | 800 ± 50 | 89 ± 7 | 47900 ± 2300 | 49.1 ± 3 | 
11 | COc1cc([C@@H]2c3cc4c(cc3[C@@H](O[C@@H]3O[C@@H]5CO[C@@H](C)O[C@H]5[C@H](O)[C@H]3O)[C@H]3COC(=O)[C@H]23)OCO4)cc(OC)c1O [Etoposide, etoposide, reference compound] |  |  |  | 1700 ± 100 | 1200 ± 60 |  | 1100 ± 100 | 130 ± 10 | 700 ± 40 | 300 ± 20 |  | 290 ± 10 |  | 2300 ± 100 |  | IC50 [2, 4]: 130 to 2300 nM
12 | Nc1n[n+]([O-])c2ccccc2[n+]1[O-] [TPZ, Tirapazamine, reference compound] | 4500 ± 1100 | 24200 ± 3300 | 5.4 |  |  |  |  |  |  |  |  |  |  |  |  | 
13 | COc1cccc2c1C(=O)c1c(O)c3c(c(O)c1C2=O)C[C@@](O)(C(=O)CO)C[C@@H]3O[C@H]1C[C@H](N)[C@H](O)[C@H](C)O1 [DOXO, doxorubicin, reference compound] | 400 ± 30 | 300 ± 30 | 0.7 |  |  |  |  |  |  |  |  |  |  |  |  | 
14 | N#Cc1c(-c2ccco2)[n+]([O-])c2cc(S(N)(=O)=O)ccc2[n+]1[O-] [Compound 7c, 3-(Furan-2-yl)-6-sulfamoylquinoxaline-2-carbonitrile 1,4-dioxide] | > 25000 | > 25000 |  | > 100000 | > 100000 | > 10000 | > 100000 | > 100000 | > 100000 | > 100000 | 4.4 ± 0.2 | > 100000 | > 10000 | > 100000 | 38 ± 1.1 | activity against CA IX, in words (hCA IX): complete loss of activity; antiproliferative activity, in words [1]: complete loss of activity; activity against CA XII, in words (hCA XII): inactive
